# Laboratory results from ChEMBL document CHEMBL1142416, “Pharmacological exploitation of the peroxisome proliferator-activated receptor gamma agonist ciglitazone to develop a novel class of androgen receptor-ablative agents” (J Med Chem, 2008).
# Calls of active or inactive are those of the source. The calls are words filed in the database; no cut-off is given here.
# Key:
# [1] = test system: LNCaP; assay: Suppression of androgen receptor mRNA expression in human LNCaP cells at 60 uM by RT-PCR; format: functional, cell-based
# Summary of the method: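 LNCaP cells (1×10⁶/T25 flask) were treated in 10% FBS-supplemented medium for various times. Total RNA was isolated and 6 μg reverse-transcribed. AR and β-actin (reference) were amplified by PCR with gene-specific primers, and products were resolved on 1.5% agarose gels.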
# [2] = test system: LNCaP; assay: Suppression of androgen receptor protein expression in human LNCaP cells at 60 uM by Western blotting; format: functional, cell-based
# Summary of the method: (§1)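 LNCaP cells (1×10⁶/T25 flask) were exposed in 10% FBS-supplemented medium; dose series ran 72 h. Protein extracts were resolved on 10% SDS-PAGE and transferred to nitrocellulose, then blocked in 5% milk/TBST. Blots were probed overnight at 4°C with mouse anti-AR or anti-β-actin (1:1000), then HRP goat anti-mouse (1:2500, 1 h), and detected by enhanced chemiluminescence.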
# [3] = test system: LNCaP; assay: Suppression of androgen receptor protein expression in human LNCaP cells at 30 uM by Western blotting; format: functional, cell-based; summary of the method: as §1
# [4] = test system: LNCaP; assay: Inhibition of androgen receptor protein expression in human LNCaP cells after 72 hrs by Western blotting; format: functional, cell-based; summary of the method: as §1
# [5] = test system: LNCaP; assay: Antitumor activity against androgen responsive human LNCaP cells by MTT assay at 48 hrs; format: functional, cell-based
# Summary of the method: (§2)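 LNCaP or PC-3 cells were seeded at 6000/well in 10% FBS RPMI 1640 for 24 h. They were then treated at various concentrations in 5% FBS RPMI 1640 for 48 or 72 h, with DMSO-matched controls. MTT (0.5 mg/ml) was added for 2 h at 37°C and the dye solubilized in DMSO. A570 was read in six replicates, and IC50 was taken from dose-response.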
# [6] = test system: LNCaP; assay: Cell cycle arrest in human LNCaP cells assessed as accumulation at G2/M phase at 2.5 uM after 72 hrs; format: functional
# Summary of the method: (§3)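 LNCaP cells were plated at 2.5 × 10⁶ cells/well and treated at the stated concentrations for 72 h. They were washed in PBS, trypsinized and fixed in ice-cold 80% ethanol overnight at 4°C. Staining used propidium iodide (50 μg/ml) with RNase A (100 units/ml) in PBS. Phase distribution was measured by flow cytometry; values are the mean of two independent determinations.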
# [7] = test system: LNCaP; assay: Inhibition of androgen receptor mRNA expression in human LNCap cells after 72 hrs; format: functional, cell-based; details: in the assay text read “protein expression” for “mRNA expression”
# [8] = test system: LNCaP; assay: Induction of apoptosis in human LNCaP cells assessed as caspase 7 activation after 72 hrs; format: functional, cell-based
# Summary of the method: (§4)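 LNCaP cells were treated over a dose range for 72 h. Lysates were prepared with protease/phosphatase inhibitors and run on 10% SDS-PAGE, then transferred to nitrocellulose. PARP cleavage and caspase-3 and caspase-7 processing were detected by immunoblot with chemiluminescence.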
# [9] = test system: LNCaP; assay: Cell cycle arrest in human LNCaP cells assessed as accumulation at G2/M phase at 1 uM after 72 hrs; format: functional; summary of the method: as §3
# [10] = test system: LNCaP; assay: Cell cycle arrest in human LNCaP cells assessed as accumulation at subG1 phase at 7.5 uM after 72 hrs; format: functional; summary of the method: as §3
# [11] = test system: LNCaP; assay: Decrease in androgen receptor protein expression in human LNCaP cells at 5 uM after 48 hrs by immunocytochemical method; format: functional, cell-based
# Summary of the method: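 LNCaP cells were seeded on coverslips (2.5 × 10⁵/well) for 24 h, then exposed to 5 μM for 48 h. They were fixed and permeabilized with 0.1% Triton X-100 in PBS for 1 h. Mouse anti-AR (1:100) was applied for 12 h at room temperature, then Alexa Fluor 488 goat anti-mouse IgG (1:100) for 2 h. Nuclei were counterstained with DAPI and slides imaged by microscopy.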
# [12] = test system: LNCaP; assay: Cell cycle arrest in human LNCaP cells assessed as accumulation at G2/M phase at 7.5 uM after 72 hrs; format: functional; summary of the method: as §3
# [13] = test system: LNCaP; assay: Cell cycle arrest in human LNCaP cells assessed as accumulation at G1 phase at 7.5 uM after 72 hrs; format: functional; summary of the method: as §3
# [14] = test system: LNCaP; assay: Cell cycle arrest in human LNCaP cells assessed as accumulation at S phase at 10 uM after 72 hrs; format: functional; summary of the method: as §3
# [15] = test system: LNCaP; assay: Antitumor activity against androgen responsive human LNCaP cells by MTT assay at 72 hrs; format: functional, cell-based; summary of the method: as §2
# [16] = test system: LNCaP; assay: Cell cycle arrest in human LNCaP cells assessed as accumulation at S phase at 7.5 uM after 72 hrs; format: functional; summary of the method: as §3
# [17] = test system: LNCaP; assay: Cell cycle arrest in human LNCaP cells assessed as accumulation at G1 phase at 2.5 uM after 72 hrs; format: functional; summary of the method: as §3
# [18] = test system: LNCaP; assay: Cell cycle arrest in human LNCaP cells assessed as accumulation at G2/M phase at 5 uM after 72 hrs; format: functional; summary of the method: as §3
# [19] = test system: LNCaP; assay: Cell cycle arrest in human LNCaP cells assessed as accumulation at G1 phase at 1 uM after 72 hrs; format: functional; summary of the method: as §3
# [20] = test system: PC-3; assay: Antitumor activity against androgen non-responsive human PC3 cells by MTT assay at 48 hrs; format: functional, cell-based; details: PC-3, 48 h; summary of the method: as §2
# [21] = test system: PC-3; assay: Antitumor activity against androgen non-responsive human PC3 cells by MTT assay at 72 hrs; format: functional, cell-based; details: PC-3, 72 h; summary of the method: as §2
# [22] = test system: LNCaP; assay: Cell cycle arrest in human LNCaP cells assessed as accumulation at S phase at 5 uM after 72 hrs; format: functional; summary of the method: as §3
# [23] = test system: LNCaP; assay: Cell cycle arrest in human LNCaP cells assessed as accumulation at subG1 phase at 1 uM after 72 hrs; format: functional; summary of the method: as §3
# [24] = test system: LNCaP; assay: Cell cycle arrest in human LNCaP cells assessed as accumulation at S phase at 1 uM after 72 hrs; format: functional; summary of the method: as §3
# [25] = test system: LNCaP; assay: Cell cycle arrest in human LNCaP cells assessed as accumulation at subG1 phase at 5 uM after 72 hrs; format: functional; summary of the method: as §3
# [26] = test system: LNCaP; assay: Cell cycle arrest in human LNCaP cells assessed as accumulation at subG1 phase at 10 uM after 72 hrs; format: functional; summary of the method: as §3
# [27] = test system: LNCaP; assay: Cell cycle arrest in human LNCaP cells assessed as accumulation at G1 phase at 10 uM after 72 hrs; format: functional; summary of the method: as §3
# [28] = test system: LNCaP; assay: Cell cycle arrest in human LNCaP cells assessed as accumulation at G1 phase at 5 uM after 72 hrs; format: functional; summary of the method: as §3
# [29] = test system: LNCaP; assay: Cell cycle arrest in human LNCaP cells assessed as accumulation at G2/M phase at 10 uM after 72 hrs; format: functional; summary of the method: as §3
# [30] = test system: LNCaP; assay: Induction of apoptosis in human LNCaP cells assessed as caspase 3 activation after 72 hrs; format: functional, cell-based; summary of the method: as §4
# [31] = test system: LNCaP; assay: Cell cycle arrest in human LNCaP cells assessed as accumulation at S phase at 2.5 uM after 72 hrs; format: functional; summary of the method: as §3
# [32] = test system: LNCaP; assay: Cell cycle arrest in human LNCaP cells assessed as accumulation at subG1 phase at 2.5 uM after 72 hrs; format: functional; summary of the method: as §3
# [33] = test system: LNCaP; assay: Induction of apoptosis in human LNCaP cells assessed as PARP cleavage after 72 hrs; format: functional, cell-based; summary of the method: as §4
smiles,measurement,setting,value
CC1(COc2ccc(CC3SC(=O)NC3=O)cc2)CCCCC1 (configuration not stated),Activity,[1],Active
same,Activity,[2],Active
CC1(COc2ccc(/C=C3\SC(O)=NC3=O)cc2)CCCCC1,Activity,[3],Active
CC1(CN2C(=O)S/C(=C\c3ccc(O)cc3)C2=O)CCCCC1,Activity,[4],Dose-dependent effect
CC1(CN2C(=O)S/C(=C\c3ccc(O)c(C(F)(F)F)c3)C2=O)CCCCC1,IC50,[5],8 µM
same,Activity,[6],14%
same,Activity,[7],Active
same,Activity,[8],Dose-dependent effect
same,Activity,[9],14%
same,Activity,[10],20%
same,Activity,[11],Active
same,Activity,[12],2%
same,Activity,[13],63%
same,Activity,[14],21%
same,IC50,[15],3 µM
same,Activity,[16],15%
same,Activity,[17],65%
same,Activity,[18],3%
same,Activity,[19],66%
same,IC50,[4],2 µM
same,IC50,[20],15 µM
same,IC50,[21],12 µM
same,Activity,[22],18%
same,Activity,[23],1%
same,Activity,[24],19%
same,Activity,[25],10%
same,Activity,[26],28%
same,Activity,[27],51%
same,Activity,[28],69%
same,Activity,[29],0%
same,Activity,[30],Dose-dependent effect
same,Activity,[31],19%
same,Activity,[32],2%
same,Activity,[33],Dose-dependent effect
CC1(CN2C(=O)S/C(=C\c3cc(Br)c(O)c(Br)c3)C2=O)CCCCC1,Activity,[7],Active
same,Activity,[8],Dose-dependent effect
same,IC50,[4],4 µM
same,Activity,[30],Dose-dependent effect
same,Activity,[33],Dose-dependent effect
CC1(COc2cccc(/C=C3\SC(=O)NC3=O)c2)CCCCC1,Activity,[4],Dose-dependent effect
CCOc1cc(/C=C2\SC(=O)NC2=O)ccc1OCC1(C)CCCCC1,Activity,[4],Dose-dependent effect
CC1(CN2C(=O)SC(Cc3ccc(O)c(C(F)(F)F)c3)C2=O)CCCCC1 (configuration not stated),Activity,[4],Dose-dependent effect
